System: Fibroblast
Experiment: Multiplex assay against human fibroblast
Type: toxicity, cell-based
Procedure, shortened: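 Phenotypes for tubulin, mitochondrial mass and membrane permeability are expressed as per cents of healthy-nucleus cells. Cells were stained live at seeding with Hoechst33342, BioTracker Green Microtubule Cytoskeleton Dye, MitoTracker Red and Annexin V Alexa Fluor 680, then imaged after compound addition on a CQ1 microscope at 37°C and 5% CO2. Machine-learning gating in CellPathfinder separated Hoechst high-intensity objects from normal cells, divided normal cells by nuclear state (healthy, pyknosed, fragmented) and divided pyknosed cells into mitotic or apoptotic.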

[1] = 12 h, 1 µM, compound concentration 1 uM, replicate 1
[2] = 12 h, 1 µM, compound concentration 1 uM, replicate 2
[3] = 12 h, 10 µM, compound concentration 10 uM, replicate 1
[4] = 12 h, 10 µM, compound concentration 10 uM, replicate 2
[5] = 24 h, 1 µM, compound concentration 1 uM, replicate 1
[6] = 24 h, 1 µM, compound concentration 1 uM, replicate 2
[7] = 24 h, 10 µM, compound concentration 10 uM, replicate 1
[8] = 24 h, 10 µM, compound concentration 10 uM, replicate 2
[9] = 48 h, 1 µM, compound concentration 1 uM, replicate 1
[10] = 48 h, 1 µM, compound concentration 1 uM, replicate 2
[11] = 48 h, 10 µM, compound concentration 10 uM, replicate 1
[12] = 48 h, 10 µM, compound concentration 10 uM, replicate 2

C[C@H](N)COC(=O)[C@@H](CCCCN)NC(=O)Cc1c(-c2ccc3ccccc3c2)[nH]c2c1ccc1ccccc12
Population Apoptotic (%) [1]: 32%
Population Fragmented Nuclei (%) [1]: 18%
Population Healthy Nuclei (%) [1]: 65%
Population Hoechst High Intensity Objects (%) [1]: 1%
Population Membrane Permeable-Phenotype (%) [1]: 0%
Population Mitochondria Different-Phenotype (%) [1]: 7%
Population Mitotic Cells (%) [1]: 67%
Population Normal (%) [1]: 98%
Population Pyknosed Nuclei (%) [1]: 15%
Population Tubulin-Different-Phenotype (%) [1]: 32%
Total Cell Count [1]: 179
Population Apoptotic (%) [2]: 50%
Population Fragmented Nuclei (%) [2]: 25%
Population Healthy Nuclei (%) [2]: 51%
Population Hoechst High Intensity Objects (%) [2]: 4%
Population Membrane Permeable-Phenotype (%) [2]: 5%
Population Mitochondria Different-Phenotype (%) [2]: 4%
Population Mitotic Cells (%) [2]: 50%
Population Normal (%) [2]: 95%
Population Pyknosed Nuclei (%) [2]: 23%
Population Tubulin-Different-Phenotype (%) [2]: 36%
Total Cell Count [2]: 170
Population Apoptotic (%) [3]: 43%
Population Fragmented Nuclei (%) [3]: 13%
Population Healthy Nuclei (%) [3]: 69%
Population Hoechst High Intensity Objects (%) [3]: 2%
Population Membrane Permeable-Phenotype (%) [3]: 1%
Population Mitochondria Different-Phenotype (%) [3]: 8%
Population Mitotic Cells (%) [3]: 56%
Population Normal (%) [3]: 97%
Population Pyknosed Nuclei (%) [3]: 16%
Population Tubulin-Different-Phenotype (%) [3]: 33%
Total Cell Count [3]: 183
Population Apoptotic (%) [4]: 62%
Population Fragmented Nuclei (%) [4]: 32%
Population Healthy Nuclei (%) [4]: 50%
Population Hoechst High Intensity Objects (%) [4]: 7%
Population Membrane Permeable-Phenotype (%) [4]: 5%
Population Mitochondria Different-Phenotype (%) [4]: 6%
Population Mitotic Cells (%) [4]: 37%
Population Normal (%) [4]: 92%
Population Pyknosed Nuclei (%) [4]: 17%
Population Tubulin-Different-Phenotype (%) [4]: 47%
Total Cell Count [4]: 167
Population Apoptotic (%) [5]: 53%
Population Fragmented Nuclei (%) [5]: 16%
Population Healthy Nuclei (%) [5]: 66%
Population Hoechst High Intensity Objects (%) [5]: 3%
Population Membrane Permeable-Phenotype (%) [5]: 0%
Population Mitochondria Different-Phenotype (%) [5]: 5%
Population Mitotic Cells (%) [5]: 46%
Population Normal (%) [5]: 96%
Population Pyknosed Nuclei (%) [5]: 17%
Population Tubulin-Different-Phenotype (%) [5]: 30%
Total Cell Count [5]: 179
Population Apoptotic (%) [6]: 29%
Population Fragmented Nuclei (%) [6]: 25%
Population Healthy Nuclei (%) [6]: 54%
Population Hoechst High Intensity Objects (%) [6]: 7%
Population Membrane Permeable-Phenotype (%) [6]: 3%
Population Mitochondria Different-Phenotype (%) [6]: 7%
Population Mitotic Cells (%) [6]: 70%
Population Normal (%) [6]: 92%
Population Pyknosed Nuclei (%) [6]: 20%
Population Tubulin-Different-Phenotype (%) [6]: 39%
Total Cell Count [6]: 162
Population Apoptotic (%) [7]: 63%
Population Fragmented Nuclei (%) [7]: 13%
Population Healthy Nuclei (%) [7]: 74%
Population Hoechst High Intensity Objects (%) [7]: 7%
Population Membrane Permeable-Phenotype (%) [7]: 0%
Population Mitochondria Different-Phenotype (%) [7]: 5%
Population Mitotic Cells (%) [7]: 36%
Population Normal (%) [7]: 92%
Population Pyknosed Nuclei (%) [7]: 11%
Population Tubulin-Different-Phenotype (%) [7]: 31%
Total Cell Count [7]: 171
Population Apoptotic (%) [8]: 50%
Population Fragmented Nuclei (%) [8]: 36%
Population Healthy Nuclei (%) [8]: 50%
Population Hoechst High Intensity Objects (%) [8]: 6%
Population Membrane Permeable-Phenotype (%) [8]: 5%
Population Mitotic Cells (%) [8]: 50%
Population Normal (%) [8]: 93%
Population Pyknosed Nuclei (%) [8]: 13%
Population Tubulin-Different-Phenotype (%) [8]: 54%
Total Cell Count [8]: 159
Population Apoptotic (%) [9]: 72%
Population Fragmented Nuclei (%) [9]: 21%
Population Healthy Nuclei (%) [9]: 65%
Population Hoechst High Intensity Objects (%) [9]: 5%
Population Membrane Permeable-Phenotype (%) [9]: 0%
Population Mitochondria Different-Phenotype (%) [9]: 7%
Population Mitotic Cells (%) [9]: 27%
Population Normal (%) [9]: 94%
Population Pyknosed Nuclei (%) [9]: 12%
Population Tubulin-Different-Phenotype (%) [9]: 26%
Total Cell Count [9]: 186
Population Apoptotic (%) [10]: 51%
Population Fragmented Nuclei (%) [10]: 30%
Population Healthy Nuclei (%) [10]: 50%
Population Hoechst High Intensity Objects (%) [10]: 2%
Population Membrane Permeable-Phenotype (%) [10]: 3%
Population Mitochondria Different-Phenotype (%) [10]: 6%
Population Mitotic Cells (%) [10]: 48%
Population Normal (%) [10]: 97%
Population Pyknosed Nuclei (%) [10]: 18%
Population Tubulin-Different-Phenotype (%) [10]: 39%
Total Cell Count [10]: 169
Population Apoptotic (%) [11]: 46%
Population Fragmented Nuclei (%) [11]: 16%
Population Healthy Nuclei (%) [11]: 68%
Population Hoechst High Intensity Objects (%) [11]: 9%
Population Membrane Permeable-Phenotype (%) [11]: 0%
Population Mitochondria Different-Phenotype (%) [11]: 4%
Population Mitotic Cells (%) [11]: 53%
Population Normal (%) [11]: 90%
Population Pyknosed Nuclei (%) [11]: 15%
Population Tubulin-Different-Phenotype (%) [11]: 35%
Total Cell Count [11]: 185
Population Apoptotic (%) [12]: 55%
Population Fragmented Nuclei (%) [12]: 36%
Population Healthy Nuclei (%) [12]: 52%
Population Hoechst High Intensity Objects (%) [12]: 5%
Population Membrane Permeable-Phenotype (%) [12]: 7%
Population Mitochondria Different-Phenotype (%) [12]: 8%
Population Mitotic Cells (%) [12]: 44%
Population Normal (%) [12]: 94%
Population Pyknosed Nuclei (%) [12]: 11%
Population Tubulin-Different-Phenotype (%) [12]: 54%
Total Cell Count [12]: 166
